This is an account of results in ChEMBL document CHEMBL3526003, “Pharmacokinetics of the monohydroxy derivative of oxcarbazepine and its enantiomers after a single intravenous dose given as racemate compared with a single oral dose of oxcarbazepine” (Drug Metab Dispos, 2011).

Series [1] can be described thus: Terminal half life in human urine treated with monohydroxy derivative of OXC at 250 mg, iv administered as infusion over 30 mins by high-performance liquid chromatography. Conditions: read-out: beta t1/2 (converted). It is filed as ADME, organism-based. An outline of the steps: (§1)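 250 mg racemic MHD infused intravenously over 30 min to 12 healthy adults. Plasma was drawn at 0 to 30 min and up to 72 h, and urine was fractionated to 72 h. Enantioselective HPLC was used. Renal clearance was Ae/AUC; Vss was CL_T·MRT (AUMC/AUC). Urinary half-life came from log-linear slopes between 4–18 h and 40–64 h.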

The nature of series [2]: Terminal half life in human urine treated with oxcarbazepine at 300 mg, po administered as one-film coated tablet by high-performance liquid chromatography. It is filed as ADME, organism-based. Conditions: read-out: beta t1/2 (converted). In outline:
(§2)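 300 mg oral tablet given to 12 healthy adults. Urine was collected in fractions up to 72 h and kept at 2–8 °C, then frozen at -20 °C. Analytes were measured by HPLC before and after β-glucuronidase hydrolysis (pH 6.7, 37 °C, about 15 h). Renal clearance was Ae/plasma AUC. Urinary terminal half-life came from log-linear slopes between 4–18 h and 40–64 h.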

A short description of series [3]: Drug excretion in human urine assessed as total amount of drug eliminated treated with oxcarbazepine at 300 mg, po administered as one-film coated tablet by high-performance liquid chromatography. It is filed as ADME, organism-based. Conditions: read-out: Ae. An outline of the steps: as §2
A short description of series [4]: Tmax in human treated with monohydroxy derivative of OXC at 250 mg, iv administered as infusion over 30 mins by high-performance liquid chromatography. The format is ADME, organism-based. Conditions: in vivo. In outline: (§3)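 Healthy adults (6 male, 6 female) in an open randomized two-way crossover with at least one week washout. Venous heparinized plasma was sampled at 0, 5, 10, 15, 20, 25 and 30 min and at 1-72 h after the start of infusion, and stored at -80 C. Analytes were measured by non-enantioselective and enantioselective HPLC. Tmax is the observed time of peak concentration, reported as a median.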

Series [5] in a line: Cmax in human at 300 mg, po administered as one-film coated tablet by high-performance liquid chromatography. The format is ADME, organism-based. Set-up: dose 300 mg, route oral. Conditions: in vivo. An outline of the steps:
(§4)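 Healthy adults (6 male, 6 female), single 300 mg film-coated tablet by mouth, fasting, in a randomized two-way crossover with at least one week of washout. Venous heparinized blood was drawn at 0–72 h. Plasma was separated at 2200 g and stored at -80 °C. Non-enantioselective and enantioselective HPLC were used. Cmax/tmax were the observed peak; AUC was by linear trapezoidal rule.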

A short description of series [6]: Tmax in human at 300 mg, po administered as one-film coated tablet by high-performance liquid chromatography. Conditions: in vivo. The format is ADME, organism-based. In outline:
as §4

Series [7] in a line: AUC in human at 300 mg, po administered as one-film coated tablet by high-performance liquid chromatography. The format is ADME, organism-based. Conditions: plasma. An outline of the steps: as §4
Series [8] in a line: Cmax in human treated with monohydroxy derivative of OXC at 250 mg, iv administered as infusion over 30 mins by high-performance liquid chromatography. The format is ADME, organism-based. Set-up: dose 250 mg, route intravenous. Conditions: in vivo. An outline of the steps: as §3
In the next series the test system is Plasma. Briefly: Drug level in human plasma at 400 mg, po. It is filed as ADME, cell-free.
The nature of series [9]: Oral bioavailability in human at 300 mg administered as one-film coated tablet by non-enantiospecific assay based high-performance liquid chromatography. The format is ADME, organism-based. Conditions: in vivo. An outline of the steps:
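Crossover of 12 healthy adults: 250 mg racemic MHD infused intravenously over 30 min versus a 300 mg oral tablet, with at least one week of washout. Plasma MHD was measured by non-enantioselective HPLC-UV at 210 nm after C18 solid-phase extraction (LOQ 0.1 µmol/L). Bioavailability f was the dose-corrected ratio of oral to intravenous AUC.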

Series [10] is described as follows: AUC (0 to 72 hrs) in human treated with monohydroxy derivative of OXC at 200 mg, iv administered as single dose by high-performance liquid chromatography. It is filed as ADME, organism-based. Conditions: plasma. The arrangement: time < 72 hr, dose 200 mg, route intravenous. An outline of the steps: (§5)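 Pilot ascending-dose study: one healthy subject per level received 150, 200 or 250 mg racemic MHD intravenously as a single dose. Plasma was sampled to 72 h and assayed by non-enantioselective and enantioselective HPLC. AUC(0-72h) was computed by the linear trapezoidal method.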

The nature of series [11]: AUC (0 to 72 hrs) in human treated with monohydroxy derivative of OXC at 250 mg, iv administered as single dose by high-performance liquid chromatography. It is filed as ADME, organism-based. The arrangement: dose 250 mg, time < 72 hr, route intravenous. Conditions: plasma. In outline:
as §5

Series [12] can be described thus: Volume of distribution at steady state in human treated with monohydroxy derivative of OXC at 250 mg, iv administered as infusion over 30 mins by high-performance liquid chromatography. Conditions: in vivo, read-out: Vdss. It is filed as ADME, organism-based. In outline:
as §1

Series [13] in a line: Total plasma clearance in human treated with monohydroxy derivative of OXC at 150 mg, iv administered as single dose by high-performance liquid chromatography. It is filed as ADME, organism-based. In outline:
(§6)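 Pilot study: single intravenous racemic MHD at 150, 200 or 250 mg, one subject per dose. Plasma was sampled to 72 h and analysed by HPLC. Total plasma clearance was computed as Dose/AUC, with AUC from the linear trapezoidal rule.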

Series [14] can be described thus: Total plasma clearance in human treated with monohydroxy derivative of OXC at 200 mg, iv administered as single dose by high-performance liquid chromatography. The format is ADME, organism-based. In outline:
as §6

The nature of series [15]: Renal clearance in human treated with oxcarbazepine at 300 mg, po administered as one-film coated tablet by high-performance liquid chromatography. Conditions: in vivo. It is filed as ADME, organism-based, Kidney. In outline: as §2
A short description of series [16]: Apparent terminal half life in human plasma treated with monohydroxy derivative of OXC at 250 mg, iv administered as infusion over 30 mins by high-performance liquid chromatography. Conditions: read-out: betat1/2(app) (converted). It is filed as ADME, organism-based. In outline:
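Healthy adult volunteers (6 male, 6 female), randomized two-way crossover with at least one week washout; single 250 mg racemic MHD infused i.v. over 30 min. Heparinized plasma sampled 0–30 min then 1–72 h after start of infusion, stored -80 C; enantiomers quantified by enantioselective HPLC.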

Series [17] in a line: Cmax in human treated with oxcarbazepine at 300 mg, po administered as one-film coated tablet by high-performance liquid chromatography. The format is ADME, organism-based. Set-up: dose 300 mg, route oral. Conditions: in vivo. An outline of the steps: as §4
Series [18] is described as follows: Apparent terminal half life in human plasma treated with oxcarbazepine at 300 mg, po administered as one-film coated tablet by high-performance liquid chromatography. The format is ADME, organism-based. Conditions: read-out: betat1/2(app) (converted). In outline: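 Healthy adult volunteers (6 male, 6 female), randomized two-way crossover with at least one week washout; single oral 300 mg film-coated oxcarbazepine tablet, fasting. Heparinized plasma sampled 0–72 h post dose, stored -80 C; MHD enantiomers quantified by enantioselective HPLC.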

Series [19] in a line: Tmax in human treated with oxcarbazepine at 300 mg, po administered as one-film coated tablet by high-performance liquid chromatography. The format is ADME, organism-based. Conditions: in vivo. An outline of the steps:
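Healthy adults (6 male, 6 female) took a single dose under fasting conditions in an open randomized two-way crossover with at least one week washout. Heparinized plasma was sampled at 0, 1, 2, 3, 4, 6, 8, 10, 24, 32, 48, 56 and 72 h, and stored at -80 C. Analytes were measured by HPLC (UV 210 nm for MHD). Cmax and Tmax are the highest observed concentration and its time relative to dosing.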

A short description of series [20]: Total plasma clearance in human treated with monohydroxy derivative of OXC at 250 mg, iv administered as single dose by high-performance liquid chromatography. It is filed as ADME, organism-based. An outline of the steps: as §6
Series [21] can be described thus: AUC (0 to 72 hrs) in human treated with monohydroxy derivative of OXC at 150 mg, iv administered as single dose by high-performance liquid chromatography. The format is ADME, organism-based. Conditions: plasma. Set-up: dose 150 mg, time < 72 hr, route intravenous. An outline of the steps: as §5
A short description of series [22]: Renal clearance in human treated with monohydroxy derivative of OXC at 250 mg, iv administered as infusion over 30 mins by high-performance liquid chromatography. The format is ADME, organism-based, Kidney. Conditions: in vivo. An outline of the steps: as §1

Take `NC(=O)N1c2ccccc2C[C@@H](O[C@@H]2O[C@H](C(=O)O)[C@@H](O)[C@H](O)[C@H]2O)c2ccccc21`: the half-life in [1] was 14.2 h; in series [2], 10.3 h. For the same molecule, the dose excreted in [3] worked out at 5.62%.
As to `NC(=O)N1c2ccccc2CC(=O)c2ccccc21` [OXCARBAZEPINE], the Tmax was found to be 0.5 h in [4] and 1 h in series [6]. Moreover, the Cmax came to 2 µM in [5] and 0.08 µM in series [8]. The AUC in [7] was determined as 6.8 µM·h. Moreover, the Drug uptake with Plasma came out at 2%. The bioavailability in series [9] came out at 99%.
For `NC(=O)N1c2ccccc2C[C@@H](O)c2ccccc21`, the exposure AUC(0-t) at 72 h in [10] was determined as 59.1 µM·h; in series [11], 132 µM·h; in [21], 55.7 µM·h. Also, in [12], the Vd stood at 54.7 L. The half-life is 9 h in series [1], 9 h in [16], 15.8 h in series [18] and 7 h in series [2]. For the same molecule, the clearance was 88.3 mL/min in series [13], 111 mL/min in series [14] and 62.2 mL/min in [20]. The molecule also showed a CL renal in [15] of 16.7 mL/min. Further, the Cmax in [17] was 3 µM. The Tmax in series [19] was found to be 3.5 h. In series [22], the CL renal at 0.5 h is 15 mL/min. The dose excreted in series [3] came out at 4.85%.
